In ChEMBL document CHEMBL1629658, “A 10-year survey of antifungal susceptibility of candidemia isolates from intensive care unit patients in Greece” (2009):
≈ marks a conversion by molar mass, not a printed value. Numbered stars: 1 amine (or outer) side, 2 acyl side, 3 side chain; on linkers, the order of the positions; unused ones are H or OH. Bridge positions count the residues as written; N and C are the ends. Square brackets hold non-standard residues; d marks the D form. Peptide text beside a SMILES is read from it. * marks the point of attachment. hTyr(3S-OH,4S-OH,3'-OSO3H) = N[C@H](C(=O)O)[C@H](O)[C@@H](O)c1ccc(O)c(OS(=O)(=O)O)c1; pTerphenylCO(4''-OnC5H11) = CCCCCOc1ccc(-c2ccc(-c3ccc(C(=O)*)cc3)cc2)cc1; Orn(4R-OH,5R-OH) = O=C([C@H](C[C@@H](O)[C@@H](O)N[*:3])N[*:1])[*:2]; hTyr(3S-OH,4S-OH) = N[C@H](C(=O)O)[C@H](O)[C@@H](O)c1ccc(O)cc1; Pro(3S-OH,4S-Me) = C[C@H]1CN[C@H](C(=O)O)[C@H]1O; X1 = CCCCCOc1ccc(-c2cc(-c3ccc(C(=O)*)cc3)no2)cc1; Gln(3R-OH) = NC(=O)C[C@@H](O)[C@H](N)C(=O)O; Hyp = O=C(O)[C@@H]1C[C@@H](O)CN1

Columns and labels:
Format in all cases: functional
Candida parapsilosis [1] = experiment: Antifungal activity against Candida parapsilosis isolated from candidemia patient by AFST-EUCAST microdilution method; conditions: Lodderomyces parapsilosis
Candida tropicalis = experiment: Antifungal activity against Candida tropicalis isolated from candidemia patient by AFST-EUCAST microdilution method
Candida dubliniensis = experiment: Antifungal activity against Candida dubliniensis isolated from candidemia patient by AFST-EUCAST microdilution method
[2] = Antifungal activity against Candida pulcherrima isolated from candidemia patient by AFST-EUCAST microdilution method; conditions: Metschnikowia pulcherrima
Kluyveromyces marxianus = experiment: Antifungal activity against Candida kefyr isolated from candidemia patient by AFST-EUCAST microdilution method
Pichia kudriavzevii [3] = experiment: Antifungal activity against Candida krusei isolated from candidemia patient by AFST-EUCAST microdilution method
[Candida] intermedia = Antifungal activity against Candida intermedia isolated from candidemia patient by AFST-EUCAST microdilution method; conditions: Sungouiella intermedia
[4] = tested on: Meyerozyma guilliermondii; experiment: Antifungal activity against Candida guilliermondii isolated from candidemia patient by AFST-EUCAST microdilution method
Wickerhamomyces anomalus = experiment: Antifungal activity against Candida pelliculosa isolated from candidemia patient by AFST-EUCAST microdilution method; conditions: Hansenula anomala
Clavispora lusitaniae = experiment: Antifungal activity against Clavispora lusitaniae isolated from candidemia patient by AFST-EUCAST microdilution method
Diutina rugosa = experiment: Antifungal activity against Candida rugosa isolated from candidemia patient by AFST-EUCAST microdilution method
Nakaseomyces glabratus = experiment: Antifungal activity against Candida glabrata isolated from candidemia patient by AFST-EUCAST microdilution method
Candida albicans = experiment: Antifungal activity against Candida albicans isolated from candidemia patient by AFST-EUCAST microdilution method
Yarrowia lipolytica = experiment: Antifungal activity against Candida lipolytica isolated from candidemia patient by AFST-EUCAST microdilution method
Candida parapsilosis [5] = experiment: Antifungal activity against Candida parapsilosis ATCC 22019 isolated from candidemia patient by AFST-EUCAST microdilution method; conditions: Lodderomyces parapsilosis
Procedure, shortened: (§1)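 Designated quality-control strain included on every testing occasion and run by the AFST-EUCAST broth microdilution reference procedure (EDef 7.1) alongside the clinical isolates. Its MICs were checked against the reference range for EUCAST-evaluated drugs. Pure standard compounds were used: azoles, amphotericin B, flucytosine and echinocandins.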

Pichia kudriavzevii [6] = experiment: Antifungal activity against Candida krusei ATCC 6258 isolated from candidemia patient by AFST-EUCAST microdilution method; procedure, shortened: as §1

SMILES | MIC90 (Candida parapsilosis [1]) [µg/mL] | MIC90 (Candida tropicalis) [µg/mL] | MIC (Candida dubliniensis) [µg/mL] | MIC [2] [µg/mL] | MIC (Kluyveromyces marxianus) [µg/mL] | MIC (Pichia kudriavzevii [3]) [µg/mL] | MIC90 (Pichia kudriavzevii [3]) [µg/mL] | MIC ([Candida] intermedia) [µg/mL] | MIC [4] [µg/mL] | MIC (Wickerhamomyces anomalus) [µg/mL] | MIC90 (Clavispora lusitaniae) [µg/mL] | MIC (Diutina rugosa) [µg/mL] | MIC90 (Nakaseomyces glabratus) [µg/mL] | MIC (Candida albicans) [µg/mL] | MIC90 (Candida albicans) [µg/mL] | MIC (Yarrowia lipolytica) [µg/mL] | MIC (Candida parapsilosis [5]) [µg/mL] | MIC (Pichia kudriavzevii [6]) [µg/mL] | further results
C[C@@H]1[C@H](O)[C@@H](C)/C=C/C=C/C=C/C=C/C=C/C=C/C=C/[C@H](O[C@@H]2O[C@H](C)[C@@H](O)[C@H](N)[C@@H]2O)C[C@@H]2O[C@](O)(C[C@@H](O)C[C@@H](O)[C@H](O)CC[C@@H](O)C[C@@H](O)CC(=O)O[C@H]1C)C[C@H](O)[C@H]2C(=O)O [AMPHOTERICIN B] | 0.25 (≈ 0.271 µM) | 0.25 (≈ 0.271 µM) | 0.06 (≈ 0.0649 µM) | 0.12 (≈ 0.13 µM) | 0.5 (≈ 0.541 µM) | 0.25 (≈ 0.271 µM) | 0.25 (≈ 0.271 µM) | 0.5 (≈ 0.541 µM) | 0.5 (≈ 0.541 µM) | 0.25 (≈ 0.271 µM) | 4 (≈ 4.33 µM) | 0.12 (≈ 0.13 µM) | 0.5 (≈ 0.541 µM) | 0.12 (≈ 0.13 µM) | 0.12 (≈ 0.13 µM) | 1 (≈ 1.08 µM) | – | – | MIC (Candida tropicalis): 0.25 µg/mL (≈ 0.271 µM); MIC (Nakaseomyces glabratus): 0.5 µg/mL (≈ 0.541 µM)
CCCCCOc1ccc(-c2ccc(-c3ccc(C(=O)N[C@H]4C[C@@H](O)[C@@H](O)NC(=O)[C@@H]5[C@@H](O)[C@@H](C)CN5C(=O)[C@H]([C@@H](C)O)NC(=O)[C@H]([C@H](O)[C@@H](O)c5ccc(O)cc5)NC(=O)[C@@H]5C[C@@H](O)CN5C(=O)[C@H]([C@@H](C)O)NC4=O)cc3)cc2)cc1 [ANIDULAFUNGIN] ({pTerphenylCO(4''-OnC5H11)}-[Orn(4R-OH,5R-OH)]T[Hyp][hTyr(3S-OH,4S-OH)]T[Pro(3S-OH,4S-Me)]; lactam 1-C) | 2 (≈ 1.75 µM) | 0.25 (≈ 0.219 µM) | 0.03 (≈ 0.0263 µM) | 0.03 (≈ 0.0263 µM) | 16 (≈ 14 µM) | – | 0.06 (≈ 0.0526 µM) | 0.03 (≈ 0.0263 µM) | 0.5 (≈ 0.438 µM) | 1 (≈ 0.877 µM) | 1 (≈ 0.877 µM) | 0.12 (≈ 0.105 µM) | 0.12 (≈ 0.105 µM) | – | 0.12 (≈ 0.105 µM) | 0.03 (≈ 0.0263 µM) | 0.5 (≈ 0.438 µM) | 0.25 (≈ 0.219 µM) | –
CC[C@H](C)C[C@H](C)CCCCCCCCC(=O)N[C@H]1C[C@@H](O)[C@@H](NCCN)NC(=O)[C@@H]2[C@@H](O)CCN2C(=O)[C@H]([C@H](O)CCN)NC(=O)[C@H]([C@H](O)[C@@H](O)c2ccc(O)cc2)NC(=O)[C@@H]2C[C@@H](O)CN2C(=O)[C@H]([C@@H](C)O)NC1=O [CASPOFUNGIN] | 2 (≈ 1.83 µM) | 0.25 (≈ 0.229 µM) | 0.25 (≈ 0.229 µM) | 0.03 (≈ 0.0274 µM) | 8 (≈ 7.32 µM) | 0.5 (≈ 0.457 µM) | 0.12 (≈ 0.11 µM) | 0.03 (≈ 0.0274 µM) | 1 (≈ 0.915 µM) | 0.03 (≈ 0.0274 µM) | 1 (≈ 0.915 µM) | 0.25 (≈ 0.229 µM) | 1 (≈ 0.915 µM) | 0.12 (≈ 0.11 µM) | 0.12 (≈ 0.11 µM) | 0.12 (≈ 0.11 µM) | 2 (≈ 1.83 µM) | 0.5 (≈ 0.457 µM) | –
OC(Cn1cncn1)(Cn1cncn1)c1ccc(F)cc1F [FLUCONAZOLE] | 4 (≈ 13.1 µM) | 2 (≈ 6.53 µM) | 0.12 (≈ 0.392 µM) | – | 0.12 (≈ 0.392 µM) | 32 (≈ 104 µM) | 32 (≈ 104 µM) | 1 (≈ 3.27 µM) | – | 2 (≈ 6.53 µM) | 4 (≈ 13.1 µM) | 2 (≈ 6.53 µM) | 16 (≈ 52.2 µM) | – | 0.5 (≈ 1.63 µM) | – | – | – | –
Nc1nc(=O)[nH]cc1F [FLUCYTOSINE] | 0.5 (≈ 3.87 µM) | 0.5 (≈ 3.87 µM) | 0.12 (≈ 0.93 µM) | 0.12 (≈ 0.93 µM) | 0.12 (≈ 0.93 µM) | – | 2 (≈ 15.5 µM) | 64 (≈ 496 µM) | 0.12 (≈ 0.93 µM) | 0.12 (≈ 0.93 µM) | 2 (≈ 15.5 µM) | 0.5 (≈ 3.87 µM) | 0.25 (≈ 1.94 µM) | – | 2 (≈ 15.5 µM) | 0.12 (≈ 0.93 µM) | – | – | –
CCC(C)n1ncn(-c2ccc(N3CCN(c4ccc(OCC5COC(Cn6cncn6)(c6ccc(Cl)cc6Cl)O5)cc4)CC3)cc2)c1=O (configuration not stated) [ITRACONAZOLE] | 0.12 (≈ 0.17 µM) | 0.12 (≈ 0.17 µM) | 0.06 (≈ 0.085 µM) | 0.12 (≈ 0.17 µM) | 0.25 (≈ 0.354 µM) | 0.12 (≈ 0.17 µM) | 0.12 (≈ 0.17 µM) | 0.12 (≈ 0.17 µM) | 1 (≈ 1.42 µM) | 0.25 (≈ 0.354 µM) | 0.25 (≈ 0.354 µM) | 0.03 (≈ 0.0425 µM) | 0.5 (≈ 0.709 µM) | – | 0.5 (≈ 0.709 µM) | 0.12 (≈ 0.17 µM) | – | – | MIC (Candida tropicalis): 0.12 µg/mL (≈ 0.17 µM); MIC (Nakaseomyces glabratus): 0.5 µg/mL (≈ 0.709 µM)
CCCCCOc1ccc(-c2cc(-c3ccc(C(=O)N[C@H]4C[C@@H](O)[C@@H](O)NC(=O)[C@@H]5[C@@H](O)[C@@H](C)CN5C(=O)[C@H]([C@H](O)CC(N)=O)NC(=O)[C@H]([C@H](O)[C@@H](O)c5ccc(O)c(OS(=O)(=O)O)c5)NC(=O)[C@@H]5C[C@@H](O)CN5C(=O)[C@H]([C@@H](C)O)NC4=O)cc3)no2)cc1 [MICAFUNGIN] (X1-[Orn(4R-OH,5R-OH)]T[Hyp][hTyr(3S-OH,4S-OH,3'-OSO3H)][Gln(3R-OH)][Pro(3S-OH,4S-Me)]; lactam 1-C) | 2 (≈ 1.57 µM) | 0.12 (≈ 0.0945 µM) | 0.03 (≈ 0.0236 µM) | 0.03 (≈ 0.0236 µM) | 4 (≈ 3.15 µM) | – | 0.12 (≈ 0.0945 µM) | 0.03 (≈ 0.0236 µM) | 0.25 (≈ 0.197 µM) | 0.5 (≈ 0.394 µM) | 0.12 (≈ 0.0945 µM) | 0.03 (≈ 0.0236 µM) | 0.25 (≈ 0.197 µM) | – | 0.06 (≈ 0.0472 µM) | 0.03 (≈ 0.0236 µM) | 0.5 (≈ 0.394 µM) | 0.5 (≈ 0.394 µM) | –
CC[C@@H]([C@H](C)O)n1ncn(-c2ccc(N3CCN(c4ccc(OC[C@@H]5CO[C@@](Cn6cncn6)(c6ccc(F)cc6F)C5)cc4)CC3)cc2)c1=O [POSACONAZOLE] | 0.12 (≈ 0.171 µM) | 0.12 (≈ 0.171 µM) | 0.01 (≈ 0.0143 µM) | 0.03 (≈ 0.0428 µM) | 0.25 (≈ 0.357 µM) | – | 0.5 (≈ 0.713 µM) | 0.25 (≈ 0.357 µM) | 0.12 (≈ 0.171 µM) | 0.03 (≈ 0.0428 µM) | 0.03 (≈ 0.0428 µM) | 0.03 (≈ 0.0428 µM) | 0.25 (≈ 0.357 µM) | – | 0.12 (≈ 0.171 µM) | 0.03 (≈ 0.0428 µM) | – | – | MIC (Clavispora lusitaniae): 0.03 µg/mL (≈ 0.0428 µM)
C[C@@H](c1ncncc1F)[C@](O)(Cn1cncn1)c1ccc(F)cc1F [VORICONAZOLE] | 0.06 (≈ 0.172 µM) | 0.12 (≈ 0.344 µM) | 0.03 (≈ 0.0859 µM) | 0.25 (≈ 0.716 µM) | 4 (≈ 11.5 µM) | – | 1 (≈ 2.86 µM) | 0.06 (≈ 0.172 µM) | 0.06 (≈ 0.172 µM) | 0.12 (≈ 0.344 µM) | 0.5 (≈ 1.43 µM) | 0.01 (≈ 0.0286 µM) | 0.5 (≈ 1.43 µM) | 0.01 (≈ 0.0286 µM) | 0.03 (≈ 0.0859 µM) | 0.03 (≈ 0.0859 µM) | – | – | MIC (Candida parapsilosis [1]): 0.06 µg/mL (≈ 0.172 µM)
